Consider three molecules from ChEMBL document CHEMBL3102812 (J Med Chem, 2013).

SMILES strings stand for the structures. Converted amounts (≈) assume the structure as drawn. The source made the active and inactive calls. The rule behind the calls is not given here.

A short description of data set [1]: Partition coefficient, log D of the compound at pH 7.4 by chromatographic method. Particulars: octanol/water.
The target in another data set is Cytochrome P450 3A4 (Homo sapiens, UniProt P08684). Kind of data set: Inhibition of CYP3A4 in human liver microsomes assessed as 6beta-hydroxylation of testosterone.
Data set [2] has as its system Trypanosoma cruzi. Kind of data set: Antitrypanosomal activity against Trypanosoma cruzi Tulahuen 6 infected in Swiss mouse assessed as mouse survival at 5 mg/kg, po qd administered on day 8 post-infection for 20 days measured on day 28 post-infection by microscopic analysis. In kind it is functional, organism-based. Also on record: dose 5 mg/kg.
In data set [3] the test system is Mus musculus. In words: Toxicity in Swiss mouse at 20 mg/kg, po. To be noted: in vivo.
A short description of data set [4]: Plasma clearance in Swiss mouse at 2 mg/kg, iv and 20 mg/kg, po by LC/MS analysis. The data set is classed as ADME, organism-based.
A short description of data set [5]: Half life in Swiss mouse at 2 mg/kg, iv by LC/MS analysis. Particulars: in vivo. The data set is classed as ADME, organism-based. Also on record: dose 2 mg/kg, route intravenous.
Data set [6] deals with Trypanosoma cruzi. In words: Antitrypanosomal activity against Trypanosoma cruzi Tulahuen 6 infected in Swiss mouse assessed as mouse survival at 5 mg/kg, po qd administered on day 8 post-infection for 20 days followed by 10 days non-treatment measured on day 37 post-infection by microscopic analysis. The data set is classed as functional, organism-based. Also on record: dose 5 mg/kg.

Data set [7] in a line: Kinetic aqueous solubility of the compound in phosphate buffer at pH 2 by nephelometric analysis. Particulars: phosphate buffer.
The subject of data set [8] is Mus musculus. In words: Toxicity in Swiss mouse assessed as weight loss at 25 mg/kg, po bid for 2.5 days. In kind it is organism-based. Also on record: dose 25 mg/kg, route oral. Particulars: in vivo, 60 h. The procedure, abridged: (§1)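 Acute toxicity by stepwise cumulative oral dosing in two mice per compound: 25 and/or 50 mg/kg twice daily for 2.5 days to […]; animals observed for 1 week after the last dose for adverse effects and weight loss.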

The nature of data set [9]: Kinetic aqueous solubility of the compound in phosphate buffer at pH 6.5 by nephelometric analysis.
A short description of data set [10]: Half life in Swiss mouse at 20 mg/kg, po by LC/MS analysis. Particulars: in vivo. On the set-up: dose 20 mg/kg, route oral. In kind it is ADME, organism-based.
For data set [11], the system named is Trypanosoma cruzi. Kind of data set: Antitrypanosomal activity against Trypanosoma cruzi Tulahuen 6 infected in Swiss mouse at 5 mg/kg, po qd administered on day 8 post-infection for 20 days followed by 10 days non-treatment period followed by three cycles of immunosuppression measured on day 58 post-infection by PCR analysis. The data set is classed as functional, organism-based. On the set-up: dose 5 mg/kg.

In data set [12] the test system is Trypanosoma cruzi. In words: Antitrypanosomal activity against Trypanosoma cruzi Tulahuen 6 infected in Swiss mouse assessed as mouse survival at 10 mg/kg, po qd administered on day 8 post-infection for 20 days measured on day 28 post-infection by microscopic analysis. In kind it is functional, organism-based. Also on record: dose 10 mg/kg. The procedure, abridged:
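Outbred female Swiss mice (~8 weeks) infected with mouse-passaged Tulahuen TcVI trypomastigotes; oral dosing once daily for 20 days from day 8 post-infection, suspension in 0.5% HPMC, 0.4% Tween 80, 0.5% benzyl alcohol, 5% DMSO in water; blood parasitemia by microscopy (LOD 20 000 parasites/mL); mice with recurring parasitemia euthanized; survival counted per starting group; 10-day untreated period days 28–37.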

Data set [13] is described as follows: Volume of distribution at steady state in Swiss mouse at 2 mg/kg, iv and 20 mg/kg, po by LC/MS analysis. In kind it is ADME, organism-based. To be noted: in vivo, read-out: Vdss.
Data set [14] concerns Mus musculus. In words: Toxicity in Swiss mouse assessed as weight loss at 50 mg/kg, po bid for 2.5 days. Also on record: dose 50 mg/kg, route oral. In kind it is organism-based. Particulars: in vivo, 60 h. The procedure, abridged:
as §1

For data set [15], the system named is Trypanosoma cruzi. Kind of data set: Antitrypanosomal activity against Trypanosoma cruzi Tulahuen 6 infected in Swiss mouse assessed as mouse survival at 10 mg/kg, po qd administered on day 8 post-infection for 20 days followed by 10 days non-treatment measured on day 37 post-infection by microscopic analysis. The data set is classed as functional, organism-based. On the set-up: dose 10 mg/kg.

Data set [16] relates to Trypanosoma cruzi. Kind of data set: Antitrypanosomal activity against Trypanosoma cruzi Tulahuen 6 infected in Swiss mouse assessed as mouse survival at 5 mg/kg, po qd administered on day 8 post-infection measured on same day by microscopic analysis. The data set is classed as functional, organism-based. Also on record: dose 5 mg/kg.
Data set [17] concerns Trypanosoma cruzi. In words: Antitrypanosomal activity against Trypanosoma cruzi Tulahuen 6 infected in Swiss mouse assessed as mouse survival at 10 mg/kg, po qd administered on day 8 post-infection measured on same day by microscopic analysis. The data set is classed as functional, organism-based. Also on record: dose 10 mg/kg.
In data set [18] the test system is Mus musculus. Kind of data set: Oral bioavailability in Swiss mouse at 20 mg/kg by LC/MS analysis. The data set is classed as ADME, organism-based. Particulars: in vivo.
Data set [19] has as its system Trypanosoma cruzi. Kind of data set: Antitrypanosomal activity against Trypanosoma cruzi Tulahuen 6 infected in Swiss mouse assessed as mouse survival at 100 mg/kg, po qd administered on day 8 post-infection measured on same day by microscopic analysis. On the set-up: dose 100 mg/kg. In kind it is functional, organism-based.
In data set [20] the test system is Trypanosoma cruzi. In words: Antitrypanosomal activity against Trypanosoma cruzi Tulahuen 6 infected in Swiss mouse assessed as mouse survival at 100 mg/kg, po qd administered on day 8 post-infection for 20 days followed by 10 days non-treatment period followed by three cycles of immunosuppression measured on day 58 post-infection by microscopic analysis. In kind it is functional, organism-based. Also on record: dose 100 mg/kg.

Data set [21] in a line: Plasma concentration in Swiss mouse at 20 mg/kg, po after 0.5 hrs by LC/MS analysis.
The test system of data set [22] is Trypanosoma cruzi. Kind of data set: Antitrypanosomal activity against Trypanosoma cruzi Tulahuen 6 infected in Swiss mouse assessed as reduction in blood parasitemia at 20 mg/kg, po qd administered on day 8 post-infection for 10 days by microscopic analysis. In kind it is functional, organism-based. On the set-up: dose 20 mg/kg. The method, boiled down:
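Infected Swiss mice dosed orally at 20 mg/kg once daily for up to 10 days starting day 8 pi; blood parasitemia followed by microscopy throughout dosing, scored as cleared or not during the dosing period.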

Data set [23] can be described thus: Plasma concentration in Swiss mouse at 20 mg/kg, po after 24 hrs by LC/MS analysis.
Data set [24] concerns Trypanosoma cruzi. In words: Antitrypanosomal activity against Trypanosoma cruzi Tulahuen 6 amastigotes infected in rat L6 cells after 96 hrs by colorimetric method. Particulars: Tulahuen 6, L6, 96 h. In kind it is functional, organism-based.

Cytochrome P450 3A4, sequence (P08684 whole entry): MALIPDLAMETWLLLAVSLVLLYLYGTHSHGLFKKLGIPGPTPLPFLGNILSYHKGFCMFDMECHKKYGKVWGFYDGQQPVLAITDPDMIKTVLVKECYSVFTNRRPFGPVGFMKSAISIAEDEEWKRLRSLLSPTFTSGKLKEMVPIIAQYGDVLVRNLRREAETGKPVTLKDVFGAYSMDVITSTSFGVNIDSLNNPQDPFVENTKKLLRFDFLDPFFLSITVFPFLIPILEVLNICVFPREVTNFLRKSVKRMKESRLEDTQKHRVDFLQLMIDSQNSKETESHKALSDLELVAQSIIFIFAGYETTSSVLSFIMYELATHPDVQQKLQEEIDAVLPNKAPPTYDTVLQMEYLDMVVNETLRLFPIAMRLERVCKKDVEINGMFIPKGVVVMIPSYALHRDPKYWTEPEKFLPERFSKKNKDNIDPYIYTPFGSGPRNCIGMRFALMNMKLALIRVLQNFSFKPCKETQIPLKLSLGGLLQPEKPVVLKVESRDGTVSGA

In general, chromatographic logD refers to lipophilicity estimated from chromatographic retention. Low values mean lower lipophilicity, high ones higher lipophilicity. As usually defined, the IC50 is the concentration that inhibits the measured activity by half. As usually defined, the half-life is the time in which the quantity being followed falls by half. A higher half-life goes with slow loss. A word on the kinetic solubility: it is the concentration staying in solution when a stock, usually in DMSO, is diluted into the medium. Take `O=C([C@@H](c1ccc(Cl)cc1)c1cccnc1)N1CCN(c2ccc(C(F)(F)F)cc2)CC1`: the chromatographic logD in data set [1] worked out at 4.5. On Cytochrome P450 3A4, the IC50 turned out to be 15 µM. Besides, the outcome in the data set with Trypanosoma cruzi [2], in the data set with Trypanosoma cruzi [6], in the data set with Trypanosoma cruzi [12], in the data set on Trypanosoma cruzi [15], in the data set with Trypanosoma cruzi [16] and in the data set with Trypanosoma cruzi [17] was Active. The Activity entry in the data set with Mus musculus [3], in the data set with Mus musculus [8] and with Mus musculus [14] was “Non-toxic” in each case. The molecule also registered a clearance in data set [4] of 7.7 mL/min/kg. Moreover, the figures for the half-life in data set [5] and in data set [10] were 5.9 h and 8.2 h, respectively. Besides, the solubility (kinetic) is above 100 µg/mL in data set [7] and 1.6 µg/mL (≈ 3.48 µM) in data set [9]. In the data set with Trypanosoma cruzi [11], the outcome was inactive. The Vd in [13] is 4.2 L/kg. Moreover, the F in the data set with Mus musculus [18] is listed as 64%.

Turning to `O=C(Cn1ccnc1[N+](=O)[O-])NCc1ccccc1`, in the data set on Trypanosoma cruzi [19], the outcome was Active. The result in the data set on Trypanosoma cruzi [20] was inactive.

In data set [21], `CC(C)(C)NC(=O)N1CCC(NC(c2ccc(C(F)(F)F)cc2)c2cccnc2)CC1` (stereo unspecified) gave a concentration at 0.5 h of 3260 nM. The Activity result in the data set with Mus musculus [3] is “Non-toxic”. Further, the outcome in the data set on Trypanosoma cruzi [22] was inactive. The molecule also displayed a concentration at 24 h in [23] of 1 nM. The IC50 with Trypanosoma cruzi [24] was 0.061 µM.
